# Source: PubChem BioAssay (several laboratories)
# Hits are enriched below; roughly 2.2% of the tested compounds scored in any of these assays.
# RBBP9 inhibitor = human RBBP9 inhibitors, primary screen, biochemical, fluorescence polarization, FP-Rh probe, HTS; Serine hydrolase RBBP9 (Homo sapiens), O75884; recombinant RBBP9; inhibition, % at 7.94 µM; hit rate 0.2% among 220,000; AID 1515, 2009;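 active = inhibition above the campaign mean of all tested compounds plus 3 SD, cut at about 14% in these data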;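 note: plate controls were DMSO wells with RBBP9 for no effect and wells lacking RBBP9 protein for full effect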
#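 System: RBBP9 protein / Buffer or medium: Tris/NaCl buffer pH 8.0 with 0.1% Pluronic / Probe or stimulus: Serine-hydrolase probe FP-Rh, 375 nM pre-mixing / Dosing: 7.94 µM single dose, 0.794% DMSO / Times: enzyme-compound preincubation 30 min, then probe labeling 45 min, 25 °C / Technique: fluorescence polarization (mP), excitation 525 nm, emission 598 nm / Replication: singlicate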
# p97 ATPase inh = inhibitors of human p97 ATPase, primary screen, biochemical; Transitional endoplasmic reticulum ATPase (Homo sapiens), P55072; recombinant p97 ATPase, Kinase-Glo ATP luminescence, 3 h; inhibition, % at 8 µM; hit rate 0.42% among 220,000; in the data active = inhibition above about 15%;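 note: 0% = DMSO vehicle and 100% = wells lacking enzyme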
# Wee1 degr inh = Wee1 degradation inhibitors, primary screen, cell-based, HeLa, Wee1K328M-luciferase, luminescence; Wee1-like protein kinase (Homo sapiens), P30291; HeLa Luc-Wee1K328M stability; 100% = proteasome inhibitor MG132 effect; reporter increase, % at 5 µM; hit rate 1.2% among 220,000; AID 1321, 2008;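 active = activation above the mean of all tested compounds plus 3 SD, set per screening run, cut at about 8.8% in these data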;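 note: cells exposed to compound for 20 h before luminescence read; 0% = DMSO alone and 100% = MG132 at 30 µM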
# Target sequence (P30291 whole entry K328M): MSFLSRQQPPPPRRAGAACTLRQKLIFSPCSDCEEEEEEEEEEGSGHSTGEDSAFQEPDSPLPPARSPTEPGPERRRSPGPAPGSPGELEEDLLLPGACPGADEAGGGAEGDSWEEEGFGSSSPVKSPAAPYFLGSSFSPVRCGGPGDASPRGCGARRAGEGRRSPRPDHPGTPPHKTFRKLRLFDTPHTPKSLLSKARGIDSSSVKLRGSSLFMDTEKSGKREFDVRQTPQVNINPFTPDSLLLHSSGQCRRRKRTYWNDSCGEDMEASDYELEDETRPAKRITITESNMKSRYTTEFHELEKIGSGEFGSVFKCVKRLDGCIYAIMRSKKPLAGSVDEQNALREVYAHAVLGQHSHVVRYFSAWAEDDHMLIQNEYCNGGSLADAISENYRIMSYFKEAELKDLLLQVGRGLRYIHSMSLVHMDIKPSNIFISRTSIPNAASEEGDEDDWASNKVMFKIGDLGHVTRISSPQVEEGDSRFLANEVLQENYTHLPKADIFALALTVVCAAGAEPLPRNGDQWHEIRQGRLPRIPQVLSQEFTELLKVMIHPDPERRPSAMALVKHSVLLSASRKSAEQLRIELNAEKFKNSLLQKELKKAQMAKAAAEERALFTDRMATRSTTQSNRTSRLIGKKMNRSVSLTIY
# Arbovirus inh = antivirals against arbovirus infection, primary screen, cell-based, full library, 10K replicate subset; arbovirus infection cell-based antiviral screen; AID 1251, 2008; inhibition, % at 10 µM; hit rate 0.37% among 200,000; in the data active = inhibition above about 30%
# Redox H2O2 prof = compounds producing H2O2 with reducing agent – biochemical, NIH compound library profiling, artefact control for MLSCN library redox annotation, primary screen; activation, % at 10 µM; hit rate 0.03% among 200,000; DTT-dependent redox cycling H2O2, phenol red/HRP absorbance; 100% = 100 µM peroxide control, 0% = buffer;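 active = activation of at least 50% relative to the plate's high and low controls in the primary single-dose screen; inactive = activation below 50%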;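 note: compound incubated with DTT at 0.8 mM final as the reducing agent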
# PKD1 inh = inhibitors of human PKD1 kinase, biochemical, fluorescence polarization; AID 797, 2007; Serine/threonine-protein kinase D1 (Homo sapiens), Q15139; inhibition, % (concentration not given with the values); PKD1 kinase fluorescence polarization assay; hit rate 0.056% among 200,000; in the data active = inhibition above about 50%
# Starred values were filed as active, the others as inactive; . = no result given.
SMILES,RBBP9 inhibitor,p97 ATPase inh,Wee1 degr inh,Arbovirus inh,Redox H2O2 prof,PKD1 inh
O=C(N(c1ccccc1)c1ccccc1)N(c1ccccc1)c1ccccc1,-13,1,0,.,.,.
C=CCN=c1scc(-c2ccccc2)n1/N=C/c1ccccn1,1,-2,2,32*,1,-5
Cc1ccc(C)c(NC(=O)CN(C)C(=O)c2cccc(S(=O)(=O)N(C)C)c2)c1,0,5,10*,2,0,-5
O=C(CCCOc1ccc(Cl)cc1Cl)NN1CCOCC1,-5,-1,0,2,0,-11
O=C(CSc1cccs1)Nc1ccc(Cl)cc1,-15,-4,10*,.,.,.
CCOc1ccc(NC(=O)Nc2ccc3nccnc3c2)cc1,-7,6,9.4*,-21,0,-6
NS(=O)(=O)c1ccc(N/N=C/c2ccc(O)cc2O)c([N+](=O)[O-])c1,2,4,7,.,.,.
O=C(O)c1ccc(COc2ccccc2/C=C2\NC(=O)N(Cc3ccccc3)C2=O)cc1,-4,3,2,-8,-1,-3
CCCn1c2c(c(O)c(C(=O)Nc3nc4ccccc4s3)c1=O)CCCC2,-4,-5,2,43*,2,7
CCCCC(=O)NNC(=O)c1c(O)c2ccccc2[nH]c1=O,-8,-8,-1,.,.,.
CCc1ccc(N2C(=O)CC(Cn3nc(C)cc3C)C2=O)cc1 (stereo unspecified),5,-2,-1,.,.,.
Cc1ccc(S(=O)(=O)Nc2ccc(N(C)S(=O)(=O)c3ccc(C)cc3)cc2)cc1,-9,3,10*,.,.,.
COC(=O)/C=c1/sc2n(c1=O)CCN=2,-5,0,9.2*,3,0,4
CCc1ccc(-c2cc(C(=O)NN3CCOCC3)c3ccccc3n2)cc1,-6,0,28*,8,3,-10
Cc1ccc(S(=O)(=O)Nc2ccc(O)c(Sc3ncn[nH]3)c2)cc1,-3,10,-2,9,-1,0
COc1ccc(/C=C2/SC(=O)N(CCC(=O)Nc3ccccc3)C2=O)cc1OC,-4,3,1,3,1,9
O=C(NC1CC1)c1ccc(F)cc1Cl,-4,0,-2,3,0,-4
O=C(Cc1c(Cl)cccc1Cl)NCCc1ccc(Cl)cc1,-7,3,-1,-8,1,-11
COc1ccc2ccccc2c1/C=N/N1C(=O)CSC1=S,-10,1,-2,32*,0,-3
COC(=O)c1cc(=O)c2c(C)nc(C(Cl)(Cl)Cl)nc2[nH]1,1,7,10*,4,-3,1
N/C(=N\OC(=O)COc1ccc(Cl)cc1)c1ccc(Cl)cc1,-3,4,-2,6,0,-1
CC(C)CC(=O)N=Nc1c(O)[nH]c2ccccc12,-9,-1,2,13,-1,13
NS(=O)(=O)c1cc2c(cc1Cl)NC(CSCc1ccccc1)=NS2(=O)=O,-3,9,-3,10,0,-1
O=C(Nc1cccc([N+](=O)[O-])c1)c1cc2ccccc2cc1O,-5,12,10*,.,.,.
CCc1ccc(OCCNC(=O)c2ccc(S(=O)(=O)N(C)C)cc2)cc1,-12,-7,9.9*,4,0,-7
SMILES,RBBP9 inhibitor,p97 ATPase inh,Wee1 degr inh,Arbovirus inh,Redox H2O2 prof,PKD1 inh
COc1cc(NC(=O)Cn2nc(C(F)(F)F)c(Br)c2C)cc([N+](=O)[O-])c1,-10,-4,0,14,-1,-12
COc1ccc(S(=O)(=O)N2CCN(c3ccccc3OC)CC2)cc1OC,1,-1,-1,49*,3,-5
NC(=O)NC(=O)CC1S/C(=N/N=C2\CSC(=O)N2)NC1=O (stereo unspecified),-5,2,-4,-7,3,2
Brc1ccc(-c2cn3ccccc3n2)cc1,-6,0,9.1*,.,.,.
CCOC(=O)C1(CC/C(C)=N\NC(N)=O)CC(C)(C)OC1=O (stereo unspecified),-1,-3,-3,9,-1,-2
COc1cccc(NC(=O)CN(C)CC(=O)NC(C)c2ccccc2)c1 (stereo unspecified),-11,-6,8.9*,.,.,.
O=C(NNC(=O)C1CC1c1ccccc1)c1cccc([N+](=O)[O-])c1 (stereo unspecified),0,5,11*,3,0,-6
CCC(C)NC(=O)COC(=O)c1ccc(Cl)cc1O (stereo unspecified),-12,1,-1,-1,6,-7
CN1CCN(Cc2cccc(Oc3ccc(Cl)cc3)c2)CC1,-2,-4,10*,-16,0,0
COc1ccc(-c2nn(-c3ccccc3)cc2/C=N/n2cnnc2)cc1OC,11,4,9.3*,-15,0,-1
CCc1ccc(C(=O)Nc2ccc(S(=O)(=O)Nc3nc(C)cc(C)n3)cc2)o1,-8,-8,-2,106*,0,-3
CNc1nn(-c2cccc(Cl)c2)nc1N,-6,0,-2,-12,1,5
CCNc1c(NCC)c(=O)c1=O,1,5,0,.,.,.
COc1ccc(/C=N/Nc2nncc3ccccc23)c(OC)c1,-3,-3,8.9*,6,0,3
CCCCNC(=O)Nc1nc2ccccc2s1,-5,-1,7,4,-3,-7
CCOC(=O)Cc1nn(CC)c(=O)c2ccccc12,-3,3,0,-2,0,-2
Clc1ccc(-n2ncc3c(NCC4CCCO4)ncnc32)cc1 (stereo unspecified),-6,2,9.6*,-12,0,-8
CCn1cc(C(=O)NCCc2ccccc2)c(=O)c2cc(S(=O)(=O)N3CCCC3)ccc21,-5,-3,9.4*,3,1,-1
COc1cccc(OCc2nc3ccccc3[nH]2)c1,-6,-7,11*,-8,0,1
COC(=O)c1ccc(NS(=O)(=O)N(C)C)cc1,-5,3,1,-3,-1,-12
C/C=C(\C)CN1CCCC(CO)(Cc2ccccc2)C1 (stereo unspecified),-7,-5,-1,-11,4,-2
